The subject of data set [1] is Trypanosoma brucei. The data set can be described thus: Antitrypanosomal activity against Trypanosoma brucei Lister 427 infected in Swiss Webster mouse assessed as reduction in parasitemia at 130 mg/kg, po via gavage once daily for 10 days starting from 24 hrs post infection measured on day 13 by hemocytometric method. The data set is classed as functional, organism-based. The gist of the method:
(§1)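 Mice, four per group, infected with 10^5 T. brucei Lister427 (day 0); from 24 h, 130 mg/kg by oral gavage once daily for 10 days in 10% NMP/90% PEG; controls received vehicle; parasitemia followed over time after infection; mean parasitemia compared by Student's t test.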

Data set [2] relates to Trypanosoma brucei brucei. As to the kind of experiment: Antitrypanosomal activity against Trypanosoma brucei brucei 427 after 48 hrs by presto blue dye based fluorescence assay. Conditions: Trypanosoma brucei, 427, 48 h. The data set is classed as functional, organism-based.
Data set [3] deals with Trypanosoma brucei. As to the kind of experiment: Antitrypanosomal activity against Trypanosoma brucei Lister 427 assessed as reduction in fraction of trypanosomes containing one kinetoplast at 9.5 uM after 3 hrs by mCLING/DAPI staining based fluorescence microsocpic method. The data set is classed as functional, organism-based. The gist of the method:
(§2)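 Mid-log bloodstream T. brucei (5 × 10^5 cells/mL) exposed to compound or DMSO for 3 h, fixed, stained with mCLING plus DAPI for kinetoplast and nuclear DNA; kinetoplasts and nuclei per cell counted by fluorescence microscopy (n >120 cells); mean percentages over three biological replicates; distribution compared by Pearson χ2.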

For data set [4], the system named is Trypanosoma brucei. The data set can be described thus: Antitrypanosomal activity against Trypanosoma brucei Lister 427 assessed as increase in fraction of trypanosomes containing one 2K1N at 9.5 uM after 3 hrs by mCLING/DAPI staining based fluorescence microsocpic method. The data set is classed as functional, organism-based. The gist of the method:
as §2

Data set [5] has as its system Trypanosoma brucei. The data set can be described thus: Antitrypanosomal activity against Trypanosoma brucei Lister 427 infected in Swiss Webster mouse assessed as mouse survival at 130 mg/kg, po via gavage once daily for 10 days starting from 24 hrs post infection (reference value: 5 day). The data set is classed as functional. The gist of the method:
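Mice, four per group, infected with 10^5 T. brucei Lister427 on day 0. From 24 h, oral gavage at 130 mg/kg once daily for 10 days in 10% NMP/90% PEG; controls received vehicle only. Parasitemia followed through and after dosing. Survival compared by chi-square analysis of Kaplan–Meier data.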

Data set [6] concerns Trypanosoma brucei. As to the kind of experiment: Inhibition of transferrin-647 uptake in Trypanosoma brucei Lister 427 at 9.5 uM after 3 hrs by propidium iodide staining based flow cytometry. The data set is classed as functional, organism-based.
The subject of data set [7] is Trypanosoma brucei. As to the kind of experiment: Antitrypanosomal activity against Trypanosoma brucei Lister 427 assessed as reduction in fraction of trypanosomes containing one nucleus at 9.5 uM after 3 hrs by mCLING/DAPI staining based fluorescence microsocpic method. The data set is classed as functional, organism-based. The procedure, abridged: as §2
For data set [8], the system named is Trypanosoma brucei. The data set can be described thus: Antitrypanosomal activity against Trypanosoma brucei Lister 427 infected in Swiss Webster mouse assessed as reduction in parasitemia at 130 mg/kg, po via gavage once daily for 10 days starting from 24 hrs post infection by hemocytometric method. The data set is classed as functional, organism-based. The gist of the method: as §1

In data set [9] the test system is Mus musculus. The data set can be described thus: Time at which plasma concentration stays above in vitro antitrypanosomal EC50 in Swiss Webster mouse at 130 mg/kg, po by LC-MS/MS analysis. The data set is classed as ADME, organism-based. Conditions: in vivo.
Data set [10] deals with Mus musculus. The data set can be described thus: Toxicity in Swiss Webster mouse infected with Trypanosoma brucei Lister 427 at 130 mg/kg, po via gavage once daily for 10 days starting from 24 hrs post infection. The data set is classed as organism-based. Conditions: in vivo. The procedure, abridged: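 Infected mice (four per group; 10^5 T. brucei Lister427) dosed orally 130 mg/kg once daily for 10 days from 24 h post-infection, vehicle 10% NMP/90% PEG; observed for signs of toxicity.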

Data set [11] has as its system Trypanosoma brucei. The data set can be described thus: Antitrypanosomal activity against Trypanosoma brucei Lister 427 assessed as increase in fraction of trypanosomes containing one 2K2N at 9.5 uM after 3 hrs by mCLING/DAPI staining based fluorescence microsocpic method. The data set is classed as functional, organism-based. The gist of the method:
as §2

Activity calls are given as the source filed them. The calls are words filed in the database; no cut-off is given here.

For the compound `Fc1cccc(COc2ccc(Nc3ncnc4cc(C#C[C@H]5CCCN5)sc34)cc2Cl)c1`, in data set [1], the outcome was inactive. In addition, the EC50 in data set [2] stood at 260 nM. In addition, the outcome in data set [3], in [4], in [7], in [8] and in data set [11] was Active. For the same compound, in [5], the Survival came out at 7.5 days. Moreover, in [6], the inhibition entry was “inactive”. The Time result in [9] is given as “<= 4 hr”. In addition, the Activity entry in data set [10] is reported as “Non-Toxic”.

Source of the values: ChEMBL document CHEMBL4266004, “Series of Alkynyl-Substituted Thienopyrimidines as Inhibitors of Protozoan Parasite Proliferation” (ACS Med Chem Lett, 2018).
